Reference: article PMC3558928 (Chemistry & biology, 2013)

Tests used:
PSNG13 cells [1] = test: Sister chromatid exchange; type: cell-based, human
Procedure, shortened: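 Stable transfectants of SV40-transformed Bloom syndrome fibroblast line GM08505 were used: PSNF5 (Flag-BLM) and PSNG13 (empty vector). Cells were left untreated or exposed to test compound, with exposures in the 24–72 hr range. Sister chromatid exchanges were scored as frequency per chromosome and number per chromosome.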

PSNG13 cells [2] = test: Clonogenic survival, sensitization to aphidicolin, PSNG13; type: cell-based, human
Procedure, shortened: (§1)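 Isogenic SV40-transformed Bloom syndrome fibroblasts (GM08505 background): PSNF5 stably expresses Flag-tagged BLM, PSNG13 carries empty vector. Cells were exposed to test compound for 24 hr, then aphidicolin was added at graded concentrations for a further 24 hr. Cells were washed and grown in drug-free medium for up to 12 days to form colonies. Survival curves come from three independent experiments (mean, SD).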

WRN^short (WRN^500–946) = WRN^short (WRN^500–946) (Homo sapiens, UniProt Q14191); test: Gel-based DNA unwinding assay, truncated WRN; type: biochemical
Sequence of WRN^short (WRN^500–946) (Q14191 500-946): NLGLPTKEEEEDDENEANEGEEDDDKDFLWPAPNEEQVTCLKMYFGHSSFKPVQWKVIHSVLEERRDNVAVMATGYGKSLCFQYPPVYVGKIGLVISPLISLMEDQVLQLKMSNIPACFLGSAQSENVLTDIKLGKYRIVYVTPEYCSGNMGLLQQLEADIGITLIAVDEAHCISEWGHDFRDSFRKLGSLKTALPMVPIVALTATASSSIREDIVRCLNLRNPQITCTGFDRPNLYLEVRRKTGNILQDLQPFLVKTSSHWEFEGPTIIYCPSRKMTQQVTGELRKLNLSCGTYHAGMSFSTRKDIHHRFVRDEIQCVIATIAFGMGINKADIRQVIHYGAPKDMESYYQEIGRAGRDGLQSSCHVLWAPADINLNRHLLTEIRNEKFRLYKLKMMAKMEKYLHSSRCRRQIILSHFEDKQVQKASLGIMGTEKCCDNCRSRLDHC

BLM [3] = biological target: T1, BLM (Homo sapiens, UniProt P54132); test: BLM disruption of D-loop, Holliday junction and G-quadruplex substrates; type: biochemical
T1 sequence (P54132 whole entry): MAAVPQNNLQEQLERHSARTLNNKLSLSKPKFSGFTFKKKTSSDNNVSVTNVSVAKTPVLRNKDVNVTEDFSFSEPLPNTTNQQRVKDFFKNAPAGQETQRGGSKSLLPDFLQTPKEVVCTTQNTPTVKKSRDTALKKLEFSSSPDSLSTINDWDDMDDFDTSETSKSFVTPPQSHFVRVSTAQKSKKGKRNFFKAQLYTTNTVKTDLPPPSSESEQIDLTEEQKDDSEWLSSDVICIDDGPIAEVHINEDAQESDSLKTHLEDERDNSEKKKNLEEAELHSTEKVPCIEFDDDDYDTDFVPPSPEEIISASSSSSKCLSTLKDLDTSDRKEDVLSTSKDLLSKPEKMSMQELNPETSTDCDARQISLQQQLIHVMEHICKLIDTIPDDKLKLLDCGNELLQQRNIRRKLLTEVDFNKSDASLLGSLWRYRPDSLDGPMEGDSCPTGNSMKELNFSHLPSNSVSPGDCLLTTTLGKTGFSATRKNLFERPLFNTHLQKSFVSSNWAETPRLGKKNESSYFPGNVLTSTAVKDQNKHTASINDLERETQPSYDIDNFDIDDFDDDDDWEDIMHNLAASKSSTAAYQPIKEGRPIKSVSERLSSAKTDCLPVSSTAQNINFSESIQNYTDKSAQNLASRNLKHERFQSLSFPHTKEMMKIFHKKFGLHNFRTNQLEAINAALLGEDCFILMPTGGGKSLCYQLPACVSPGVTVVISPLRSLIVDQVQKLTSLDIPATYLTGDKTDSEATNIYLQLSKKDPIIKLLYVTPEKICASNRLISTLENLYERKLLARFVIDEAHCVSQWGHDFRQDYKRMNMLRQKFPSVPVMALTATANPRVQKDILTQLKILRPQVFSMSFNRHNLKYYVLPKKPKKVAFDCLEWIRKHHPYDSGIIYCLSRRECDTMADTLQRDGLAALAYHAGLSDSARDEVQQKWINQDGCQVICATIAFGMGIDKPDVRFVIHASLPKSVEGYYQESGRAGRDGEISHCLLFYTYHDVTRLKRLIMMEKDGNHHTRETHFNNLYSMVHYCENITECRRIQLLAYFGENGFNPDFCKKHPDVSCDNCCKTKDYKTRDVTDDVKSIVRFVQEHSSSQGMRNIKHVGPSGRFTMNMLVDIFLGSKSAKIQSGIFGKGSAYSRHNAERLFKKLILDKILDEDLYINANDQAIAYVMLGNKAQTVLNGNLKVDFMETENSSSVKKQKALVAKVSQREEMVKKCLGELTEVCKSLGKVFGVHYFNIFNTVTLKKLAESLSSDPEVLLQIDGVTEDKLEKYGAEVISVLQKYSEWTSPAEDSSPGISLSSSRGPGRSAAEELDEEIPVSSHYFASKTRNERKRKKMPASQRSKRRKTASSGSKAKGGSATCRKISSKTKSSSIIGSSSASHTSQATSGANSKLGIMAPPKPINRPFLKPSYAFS

PSNF5 cells [4] = test: γ-H2AX focus formation after mitomycin C, PSNF5; type: cell-based, human; conditions: ML216 and MMC versus MMC alone, p<0.05
PSNG13 cells [5] = test: WST-1 proliferation assay, PSNG13; type: cell-based, human; conditions: PSNG13 (BLM−); 24–72 hours
E. coli UvrD helicase = E. coli UvrD helicase (Escherichia coli, UniProt P03018); test: Gel-based DNA unwinding assay, UvrD; type: biochemical
Sequence of E. coli UvrD helicase (P03018 whole entry): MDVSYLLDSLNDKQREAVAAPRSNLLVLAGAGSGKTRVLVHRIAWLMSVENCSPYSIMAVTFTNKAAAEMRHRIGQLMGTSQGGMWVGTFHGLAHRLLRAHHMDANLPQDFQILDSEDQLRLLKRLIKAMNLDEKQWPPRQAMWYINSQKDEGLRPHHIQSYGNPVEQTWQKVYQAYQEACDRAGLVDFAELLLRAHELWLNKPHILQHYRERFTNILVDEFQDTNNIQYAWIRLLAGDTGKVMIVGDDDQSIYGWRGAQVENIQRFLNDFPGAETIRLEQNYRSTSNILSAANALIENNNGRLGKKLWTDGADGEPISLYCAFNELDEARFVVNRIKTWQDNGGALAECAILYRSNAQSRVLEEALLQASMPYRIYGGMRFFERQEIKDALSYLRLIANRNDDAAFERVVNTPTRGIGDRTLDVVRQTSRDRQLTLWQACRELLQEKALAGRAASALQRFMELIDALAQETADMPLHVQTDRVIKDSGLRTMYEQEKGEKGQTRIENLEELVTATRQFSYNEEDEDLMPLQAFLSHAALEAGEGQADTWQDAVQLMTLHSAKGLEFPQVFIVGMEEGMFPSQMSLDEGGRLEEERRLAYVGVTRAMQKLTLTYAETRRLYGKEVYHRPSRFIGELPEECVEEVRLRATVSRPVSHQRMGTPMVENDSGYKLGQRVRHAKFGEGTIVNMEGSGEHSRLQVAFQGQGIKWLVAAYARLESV

human cells = test: Cell cycle checkpoint responses in cells; type: cell-based; conditions: 50µM, 24 hours; data not shown
BLM [6] = biological target: T1, BLM; test: Electrophoretic mobility shift assay; type: binding; conditions: ssDNA or forked duplex; increasing concentrations
RecQ5 = RecQ5 (Homo sapiens, UniProt O94762); test: Gel-based DNA unwinding assay, RECQ5; type: biochemical
Sequence of RecQ5 (O94762 whole entry): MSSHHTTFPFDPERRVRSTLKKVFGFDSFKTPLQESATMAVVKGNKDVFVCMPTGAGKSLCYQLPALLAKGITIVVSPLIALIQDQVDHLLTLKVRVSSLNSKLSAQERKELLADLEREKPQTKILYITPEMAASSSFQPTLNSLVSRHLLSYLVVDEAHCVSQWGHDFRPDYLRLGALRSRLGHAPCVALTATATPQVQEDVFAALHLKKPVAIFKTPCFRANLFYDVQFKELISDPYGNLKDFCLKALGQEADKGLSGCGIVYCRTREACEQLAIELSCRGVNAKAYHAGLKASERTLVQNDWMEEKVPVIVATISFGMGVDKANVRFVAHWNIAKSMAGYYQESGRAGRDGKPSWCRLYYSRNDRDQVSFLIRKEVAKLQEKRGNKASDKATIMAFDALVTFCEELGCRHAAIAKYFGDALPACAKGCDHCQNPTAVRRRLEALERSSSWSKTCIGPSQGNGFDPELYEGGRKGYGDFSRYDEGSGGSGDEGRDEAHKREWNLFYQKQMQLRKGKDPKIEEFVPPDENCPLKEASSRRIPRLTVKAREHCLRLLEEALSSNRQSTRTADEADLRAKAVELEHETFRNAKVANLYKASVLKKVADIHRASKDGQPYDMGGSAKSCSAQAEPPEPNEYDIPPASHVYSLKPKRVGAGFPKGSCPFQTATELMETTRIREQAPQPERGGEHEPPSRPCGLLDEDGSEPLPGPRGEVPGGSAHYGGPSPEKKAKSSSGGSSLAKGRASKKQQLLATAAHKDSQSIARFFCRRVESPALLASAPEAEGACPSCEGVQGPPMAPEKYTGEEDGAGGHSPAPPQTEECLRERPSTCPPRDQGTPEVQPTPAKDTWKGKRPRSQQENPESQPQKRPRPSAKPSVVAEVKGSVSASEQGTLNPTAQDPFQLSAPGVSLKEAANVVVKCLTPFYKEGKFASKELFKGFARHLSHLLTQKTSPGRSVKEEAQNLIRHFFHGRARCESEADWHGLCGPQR

PSNG13 cells [7] = test: γ-H2AX focus formation after mitomycin C, PSNG13; type: cell-based, human; conditions: with or without MMC, p>0.05
PSNF5 cells [8] = test: WST-1 proliferation assay, PSNF5; type: cell-based, human; conditions: PSNF5 (BLM+); 24–72 hours
WRN^+ and WRN^− cells [9] = test: Proliferation of WRN+ and WRN− fibroblasts; type: cell-based, human
BLM [10] = biological target: T1, BLM; test: ssDNA-dependent ATPase activity of BLM; type: biochemical
RecQ1 = biological target: T2, RecQ1 (Homo sapiens, UniProt P46063); test: Gel-based DNA unwinding assay, RECQ1; type: biochemical
T2 sequence (P46063 1-649): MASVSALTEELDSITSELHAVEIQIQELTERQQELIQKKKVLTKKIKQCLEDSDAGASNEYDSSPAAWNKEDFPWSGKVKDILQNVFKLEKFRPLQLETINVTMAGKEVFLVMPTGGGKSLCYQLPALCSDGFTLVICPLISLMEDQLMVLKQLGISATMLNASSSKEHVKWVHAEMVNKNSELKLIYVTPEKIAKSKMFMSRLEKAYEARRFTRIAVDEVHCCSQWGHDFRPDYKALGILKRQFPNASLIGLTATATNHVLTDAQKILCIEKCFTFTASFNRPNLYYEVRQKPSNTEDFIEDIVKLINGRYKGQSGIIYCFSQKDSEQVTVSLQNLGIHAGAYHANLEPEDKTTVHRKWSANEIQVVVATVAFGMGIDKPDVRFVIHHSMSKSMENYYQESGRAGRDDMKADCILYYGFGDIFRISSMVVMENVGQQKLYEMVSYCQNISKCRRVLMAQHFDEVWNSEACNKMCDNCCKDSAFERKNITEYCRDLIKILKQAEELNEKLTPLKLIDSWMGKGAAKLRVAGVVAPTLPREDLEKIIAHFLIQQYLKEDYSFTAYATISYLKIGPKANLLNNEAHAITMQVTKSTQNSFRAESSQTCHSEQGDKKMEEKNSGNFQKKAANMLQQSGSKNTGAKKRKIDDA

[11] = biological target: WRN^long (full length WRN) (Homo sapiens, UniProt Q14191); test: Gel-based DNA unwinding assay, full length WRN; type: biochemical
PSNF5 cells [12] = test: Sister chromatid exchange; type: cell-based, human
WRN^+ and WRN^− cells [13] = test: Aphidicolin sensitization of WRN+ and WRN− fibroblasts; type: cell-based, human
BLM [14] = biological target: T1, BLM; test: Fluorescence polarization assay of BLM binding to TAMRA-labeled oligonucleotide; conditions: dilution series; no nucleotide, ADP or ATP
BLM^full-length = BLM^full-length (Homo sapiens, UniProt P54132); test: Gel-based DNA unwinding assay, forked duplex, full-length BLM; type: biochemical
Sequence of BLM^full-length (P54132 whole entry): as the sequence (P54132 whole entry) above

PSNF5 cells [15] = test: Clonogenic survival, sensitization to aphidicolin, PSNF5; type: cell-based, human; conditions: ML216 24 hours before aphidicolin, p<0.01
Procedure, shortened: as §1

BLM [16] = biological target: T1, BLM; test: Traditional helicase assay, radiolabeled forked duplex, PAGE; type: biochemical
Procedure, shortened: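 Substrate was gel-purified and dialysed, and its concentration was set by scintillation counting. Reactions held at most 1% DMSO. Unwinding to ssDNA was resolved by PAGE and expressed as percent unwinding against untreated (0%) and heat-denatured (100%) controls. IC50 came from nonlinear regression.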

BLM^636–1298 = BLM^636–1298 (Homo sapiens, UniProt P54132); test: Fluorescence-quenching qHTS assay of BLM DNA unwinding; type: biochemical
Sequence of BLM^636–1298 (P54132 636-1298): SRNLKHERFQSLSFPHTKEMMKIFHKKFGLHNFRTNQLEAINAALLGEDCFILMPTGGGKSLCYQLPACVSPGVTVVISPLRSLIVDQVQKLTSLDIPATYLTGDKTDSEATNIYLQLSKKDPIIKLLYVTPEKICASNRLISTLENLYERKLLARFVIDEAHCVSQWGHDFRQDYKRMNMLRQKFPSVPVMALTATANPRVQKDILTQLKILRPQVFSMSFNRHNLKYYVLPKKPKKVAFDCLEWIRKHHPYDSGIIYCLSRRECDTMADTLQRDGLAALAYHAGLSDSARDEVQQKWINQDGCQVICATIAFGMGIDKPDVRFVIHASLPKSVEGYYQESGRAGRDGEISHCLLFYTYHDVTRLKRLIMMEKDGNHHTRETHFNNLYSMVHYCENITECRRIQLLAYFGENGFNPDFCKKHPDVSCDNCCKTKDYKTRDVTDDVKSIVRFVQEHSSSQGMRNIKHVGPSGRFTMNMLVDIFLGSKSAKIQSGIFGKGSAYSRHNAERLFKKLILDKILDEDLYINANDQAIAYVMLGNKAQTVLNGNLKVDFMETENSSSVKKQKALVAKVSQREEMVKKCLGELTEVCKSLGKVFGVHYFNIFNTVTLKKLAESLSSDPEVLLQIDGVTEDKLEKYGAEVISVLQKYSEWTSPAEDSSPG
Procedure, shortened: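 Quenched-fluorescence unwinding screen used bacterially expressed truncated BLM (residues 636–1298). The forked duplex substrate carries tetramethylrhodamine at the 3' end of one strand and Black Hole Quencher-2 at the 5' end of the complement. ATP-dependent unwinding raises fluorescence. Inhibition is the signal loss relative to DMSO-only controls, run as dose-response (qHTS).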

O=C(Nc1ccc(F)c(C(F)(F)F)c1)Nc1nnc(-c2ccncc2)s1 [ML216]
frequency of sister chromatid exchanges (SCEs) (PSNG13 cells [1]): not in PSNG13 cells | sensitivity to aphidicolin (PSNG13 cells [2]): no sensitizing effect | IC50 (WRN^short (WRN^500–946)): 12.6 µM | inhibition of BLM's G-quadruplex disrupting activity (BLM [3]): only very modest inhibition | inhibition of disruption of the D-loop substrate (BLM [3]; 50 µM): only at high concentrations | inhibition of disruption of the Holliday junction substrate (BLM [3]; 50 µM): only at high concentrations | γ-H2AX focus formation (PSNF5 cells [4]): statistically significant reduction | effect on cell proliferation (PSNG13 cells [5]): not of PSNG13 cells | IC50 (E. coli UvrD helicase): > 50 µM | inhibition of helicase activity (E. coli UvrD helicase; at 50 µM): only very modest inhibition | cell cycle arrest in G1/S or G2/M (human cells): did not cause cell cycle arrest | phosphorylation of ATM or ATR targets, including CHK1 and CHK2 (human cells): did not appear to cause phosphorylation | effect on DNA binding by BLM (EMSA) (BLM [6]): displacement of either ssDNA or forked duplex DNA from a complex with BLM | IC50 (RecQ5): > 50 µM | inhibition of helicase activity (RecQ5; at 50 µM): only very modest inhibition | γ-H2AX focus formation (PSNG13 cells [7]): no significant effect | effect on cell proliferation (PSNF5 cells [8]): inhibitor of the proliferation of PSNF5 cells | inhibition of proliferation, WRN^+ versus WRN^− cells (WRN^+ and WRN^− cells [9]): equally well | mode of inhibition of ATPase activity with respect to ATP (BLM [10]): non-competitive | IC50 (RecQ1): > 50 µM | inhibition of helicase activity (RecQ1; at 50 µM): only very modest inhibition | sensitivity of full length WRN versus WRN^500–946 (based on IC50 values) [11]: 2.5 fold | frequency of sister chromatid exchanges (SCEs) (PSNF5 cells [12]): statistically significant increase | frequency of SCEs, short exposure (PSNF5 cells [12]; present only during the last 8 hours): statistically significant increase in the frequency of SCEs | sensitization to aphidicolin, WRN^+ versus WRN^− cells (WRN^+ and WRN^− cells [13]): similarly sensitized both cell types | effect on DNA binding by BLM (fluorescence polarization) (BLM [14]): inhibits the ability of BLM to bind DNA | sensitivity of BLM versus WRN (based on IC50 values) (BLM^full-length): 1.7 fold | sensitivity to aphidicolin (PSNF5 cells [15]): increased the sensitivity

O=C(Nc1ccc(Cl)c(Cl)c1)Nc1nnc(-c2ccncc2)s1 [MLS000559245]
activity in radioactivity-based helicase assay (BLM [16]): showed activity | activity in fluorescence-based screening assay (BLM^636–1298): showed activity
